# Reference: ChEMBL document CHEMBL2034844, “Novel multi-functional nitrones for treatment of ischemic stroke” (2012)
# Active and inactive are the calls of the source. No cut-off for these calls is given here.
# How the values were obtained:
# Platelet = test: Inhibition of platelet aggregation in New Zealand rabbit platelet rich plasma assessed as maximum platelet aggregation at 2 mM after 8 mins by platelet aggregometry (reference value: 57.3 +/- 8.3%); format: functional, Oryctolagus cuniculus; parameters: scale not given: the % may be the effect or the level left
# [1] = Antioxidant activity assessed as superoxide anion-scavenging activity at 125 to 1000 uM by spectrophotometry; format: functional
# How it was run: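 Glass-cuvette mix of Tris–HCl buffer (pH 8.2), pyrogallic acid solution (0.16 mmol/L) and test sample at final 125, 250, 500 and 1000 µM; pyrogallol-autoxidation superoxide assay.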
# Neuron [2] = test: Neuroprotective activity against t-BHP-induced rat cerebellar granule neuronal damage at 100 uM preincubated for 30 mins prior t-BHP challenge measured after 4 hrs by MTT assay (reference value: 49.4%); format: functional, cell-based
# Neuron [3] = test: Neuroprotective activity against t-BHP-induced rat cerebellar granule neuronal damage at 1000 uM preincubated for 30 mins prior t-BHP challenge measured after 4 hrs by MTT assay (reference value: 49.4%); format: functional
# [4] = Antioxidant activity assessed as peroxynitrite radical-scavenging activity at 1 to 1000 uM by SIN-1 based chemiluminescence assay; format: functional
# How it was run: (§1)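 Peroxynitrite generated from SIN-1 dissolved in 0.1 M PBS. The mix held PBS, luminol, compound or PBS control, and SIN-1 added last to start the reaction; read-out was chemiluminescence.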
# [5] = system: Radical scavenging activity; test: Antioxidant activity assessed as DPPH radical-scavenging activity at 0.5 to 4 mM by spectrophotometry; format: functional
# How it was run: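 50 µL methanolic compound solution mixed with 150 µL methanolic DPPH; absorbance at 515 nm followed continuously until stable (50 min); clearance (%) calculated from the control absorbance and the reaction absorbance at 50 min.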
# [6] = Antioxidant activity assessed as peroxynitrite radical-scavenging activity at 1000 uM by SIN-1 based chemiluminescence assay; format: functional; how it was run: as §1
# Rattus norvegicus = test: Neuroprotective activity in Sprague-Dawley rat tMCAO model assessed as reduction in total brain infarct volume at 110 mg/kg, ip after 24 hrs by TTC staining relative to control; format: functional; parameters: scale not given: the % may be the effect or the level left; conditions: route intraperitoneal
# How it was run: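 Adult male Sprague–Dawley rats (260–310 g), chloral hydrate anaesthesia; nylon suture occluding right MCA for 2 h, then reperfusion. Only rats with neurological score 2 or 3 used; body temperature held at 37 °C. Dosed ip 2 h after MCAO; saline vehicle controls. Killed after 22 h reperfusion; six 2-mm coronal slices stained with 0.5% TTC, 37 °C, 30 min; infarct volume by image analysis; n = 13/group.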
# [7] = Antioxidant activity assessed as peroxynitrite radical-scavenging activity at 1 uM by SIN-1 based chemiluminescence assay; format: functional; how it was run: as §1
# [8] = Antioxidant activity assessed as hydroxyl radical-scavenging activity at 1000 uM by monitoring p-NDA bleaching using spectrophotometry; format: functional
# How it was run: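 Fenton-generated hydroxyl radical from FeSO4 (final 4.0 mM) and freshly prepared H2O2 (7.3 mM). p-NDA was prepared at 1.6 mM in 50 mM NaCl. Compounds were dissolved in double-distilled water at final 125–1000 µM. p-NDA bleaching was followed as absorbance loss at 440 nm over 100 s; clearance (%) was calculated from absorbance at 0 and 100 s.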
SMILES,Activity (Platelet) [%],Activity [1],Activity (Neuron [2]),Activity (Neuron [3]),Activity (Neuron [3]; record 2) [%],Activity [4],Activity [5],Activity [6] [%],Activity (Rattus norvegicus) [%],Activity [7] [%],Activity [8] [%]
CC(=O)Oc1ccccc1C(=O)O [ASPIRIN],26.6,–,–,–,–,–,–,–,–,–,–
CCc1nccnc1/C=[N+](\[O-])C(C)(C)C,33.8,Active,Active,Active,64.6,Active,–,–,–,–,–
CC(C)(C)/[N+]([O-])=C/c1cnc2ccccc2n1,–,–,inactive,53.9%,–,inactive,Active,–,–,–,–
CC(C)(C)/[N+]([O-])=C/c1cccc2nccnc12,–,–,inactive,54.8%,–,inactive,Active,–,–,–,–
CCCc1nccnc1/C=[N+](\[O-])C(C)(C)C,48,Active,Active,Active,66,Active,Active,–,–,–,–
Cc1nc(C)c(C)nc1C [LIGUSTRAZINE],42.9,inactive,–,58.4%,–,inactive,Active,–,–,–,–
Cc1nc(/C=[N+](\[O-])C(C)(C)C)c(C)nc1/C=[N+](\[O-])C(C)(C)C,37.7,Active,Active,80.6%,–,–,Active,99.4,65,31.9,–
CC(C)(C)/[N+]([O-])=C\c1ccccc1,–,inactive,–,–,–,Active,Active,–,–,–,–
Cc1nc(C)c(CN(Cc2nc(C)c(C)nc2C)C(C)(C)C)nc1C,44.3,inactive,Active,75.5%,–,inactive,Active,–,–,–,100
